A short description of test [1]: inhibitors of TNFa-induced NFkB p65 translocation, primary screen, imaging, HUVEC, MLSMR starter and 10KST1 sets (AID 438;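 active means inhibition above 20% together with a positive visual image hit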;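 further: compound added about 3h40 before a 20 min TNFalpha stimulation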;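 on inhibition: signal is the nuclear over cytoplasmic p65 intensity ratio per well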). The settings on record: HUVEC TNFa-induced p65 nuclear translocation; cell count: measured here: nuclei count (cytotoxicity indicator), at 2.08 µM; inhibition: at 2 µM, stronger effect = higher value, 0% TNFa-plus-vehicle, 100% no-TNFa wells.
A short description of test [2]: inhibitors of mutant huntingtin aggregation, primary screen, imaging, exon1htt(103Q)mCFP cells, high-content imaging (AID 483;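 active means visual image review flags a hit and inhibition of aggregation exceeds 20%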;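 further: compound exposure lasted 3 days before fixation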;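 on nuclei count: percent of the per-plate median nuclei count of sample wells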). The settings on record: exon1htt(103Q)mCFP cell line, aggregate imaging, at 2 µM; inhibition of aggregation: stronger effect = higher value; nuclei count: measured here: cell count, toxicity.
Test [3] in a line: inhibitors of E-selectin induction by TNFa, primary screen, imaging, HUVEC, immunofluorescence, MLSMR starter and 10KST1 sets (AID 487;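 active means visually confirmed hit in the image check and inhibition above 20%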;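 on inhibition: signal is fraction of cell area covered by stained E-selectin grains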;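 on nuclei count: 100% = median nuclei count of all wells on the same plate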). Conditions: HUVEC TNFalpha-induced E-selectin immunofluorescence imaging, at 2 µM; inhibition: stronger effect = higher value; nuclei count: measured here: cell number, toxicity.
The target of test [4] is Voltage-gated potassium channel subunit beta-2 (Rattus norvegicus) (UniProt P62483). Kind of test: KvBeta enzyme negative modulators, primary screen, biochemical, NADPH fluorescence (AID 622;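 active means fluorescence slope higher than the sample average by over 3 SD, cut at about -0.22 in these data, passing the limit was not always enough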;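 further: slope of raw intensity against log time taken from 70 to 1610 s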). Conditions: recombinant KvBeta, 4-cyanobenzaldehyde reduction, at 10 µM, stronger effect = higher value.
Test [5] has the same target. Kind of test: KvBeta positive modulators, primary screen, biochemical, NADPH fluorescence (AID 623;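 active means NADPH fluorescence slope more negative than the mean of all samples by about 3 SD, 99.7% confidence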;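 further: fluorescence intensity change per second fitted from 20 to 320 s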). Conditions: Recombinant KvBeta, NADPH fluorescence decrease slope, 10 min; at 10 µM; stronger effect = lower value.
For test [6], the target named is Muscarinic acetylcholine receptor M4 (Homo sapiens) (UniProt P08173). Kind of test: compounds altering M4/GIRK thallium flux, either direction, primary screen, M4 allosteric agonist project, cell-based, HEK293 M4/GIRK, BTC-AM (AID 625;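 active means fluorescence slope after compound addition differing from the mean of all tested samples at 99.7% confidence, mostly higher but some lower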;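 further: thallium influx through GIRK channels coupled to M4 in HEK293 cells with BTC-AM dye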). The settings on record: at 10 µM, actives lie on both sides. Summed up:
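Material: M4/GIRK1/GIRK2 stable HEK293 cell line. Medium: pH 7.3 thallium assay buffer. Dosing: single compound concentration, 10 µM final. Schedule: 1 h dye loading, 2 min kinetic read. Measured by: kinetic fluorescence with BTC-AM dye. Read-out: post-addition slope, 15–24 s, of baseline-normalized fluorescence. Benchmarks: carbachol and DMSO controls.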

Test [7] in a line: inhibitors of Sendai virus-induced IRF3 signaling, primary screen, TLR/RLR signaling modifier project, cell-based, Sendai virus stimulus, luciferase, 10K MLSCN set (AID 602276).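 Further: firefly luciferase from ISG56 promoter only with Renilla not read in this screen; 0% = Sendai virus plus DMSO and 100% = medium plus DMSO without virus.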 Conditions: HEK293 RL24 IRF3 luciferase reporter, at 10 µM, stronger effect = higher value. (In general: In a reporter assay the amount or activity of a reporter protein is the signal.)
The nature of test [8]: inhibitors of poly I:C-induced TLR3 signaling, primary screen, cell-based, poly I:C stimulus, luciferase, 10K MLSCN set (AID 602277;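 active means inhibition of the reporter signal at or above 50%; inactive means inhibition below 50%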). Conditions: HEK293-TLR3 RL24 IRF3 luciferase reporter, at 10 µM, stronger effect = higher value.

Calls of active or inactive are those of the source.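 How the source made its calls, unless noted: active means inhibition at or above 50% at 10 µM; inactive means inhibition below 50%.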

As a reminder, the inhibition is the drop in the measured response relative to a control, in per cent.

Muscarinic acetylcholine receptor M4 (Homo sapiens), sequence (P08173 whole entry, looked up): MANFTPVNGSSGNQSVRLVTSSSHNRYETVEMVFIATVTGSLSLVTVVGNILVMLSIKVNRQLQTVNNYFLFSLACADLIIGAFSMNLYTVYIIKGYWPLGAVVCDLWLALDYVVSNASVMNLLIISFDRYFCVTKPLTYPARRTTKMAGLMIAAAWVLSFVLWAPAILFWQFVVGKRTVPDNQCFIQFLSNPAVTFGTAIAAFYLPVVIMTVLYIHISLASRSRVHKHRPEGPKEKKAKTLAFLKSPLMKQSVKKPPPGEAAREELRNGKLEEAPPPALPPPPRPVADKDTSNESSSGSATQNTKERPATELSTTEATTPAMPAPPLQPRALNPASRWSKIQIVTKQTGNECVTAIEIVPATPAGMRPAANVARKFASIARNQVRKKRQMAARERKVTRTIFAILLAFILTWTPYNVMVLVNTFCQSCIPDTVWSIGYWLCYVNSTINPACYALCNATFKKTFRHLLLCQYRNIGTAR
Voltage-gated potassium channel subunit beta-2 (Rattus norvegicus), sequence (P62483 whole entry, looked up): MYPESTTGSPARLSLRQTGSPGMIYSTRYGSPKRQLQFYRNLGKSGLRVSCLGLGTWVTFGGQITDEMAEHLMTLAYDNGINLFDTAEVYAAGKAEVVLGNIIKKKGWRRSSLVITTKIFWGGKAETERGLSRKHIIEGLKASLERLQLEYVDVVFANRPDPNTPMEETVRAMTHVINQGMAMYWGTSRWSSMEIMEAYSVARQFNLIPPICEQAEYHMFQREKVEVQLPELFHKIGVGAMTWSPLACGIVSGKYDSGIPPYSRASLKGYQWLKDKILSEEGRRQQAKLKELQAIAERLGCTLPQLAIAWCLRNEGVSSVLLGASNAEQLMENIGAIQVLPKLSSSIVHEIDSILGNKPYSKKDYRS

`CC(C)(C)n1nnnc1C(c1cccc(C#N)c1)N1CCC(Cc2ccccc2)CC1` (centres undefined): the cell count in test [1] was 613. The inhibition in test [1] is -13.9% (inactive); in test [3], -8% (inactive); in test [7] it was 25.2% (inactive); in test [8], 36.8% (inactive). Further, the inhibition of aggregation in test [2] was 30.1% (inactive). In addition, the results for the nuclei count in test [2] and in test [3] were 81.1% and 128%, respectively. In addition, the fluorescence slope in test [4] is -0.571 (inactive); in test [6], 0.00477 (inactive). Moreover, the NADPH fluorescence slope in test [5] was -3.4e-05 (inactive).
Consider `COc1ccc(-n2ncc3c(NCc4ccc5c(c4)OCO5)ncnc32)cc1`, for which, in test [1], the cell count is 360. In addition, the inhibition is -4.3% (inactive) in test [1], -9.3% (inactive) in test [3], -4.14% (inactive) in test [7] and -24.9% (inactive) in test [8]. Further, the inhibition of aggregation in test [2] was 9.7% (inactive). Besides, the nuclei count was determined as 94.3% in test [2] and 105% in test [3]. Also, the fluorescence slope was -0.539 (inactive) in test [4] and 0.00526 (inactive) in test [6]. Further, the NADPH fluorescence slope in test [5] is -4.4e-05 (inactive).
`Cc1cccn2c(=O)c3cc(C#N)c(=O)n(CCCN4CCOCC4)c3nc12`: the cell count in test [1] turned out to be 519. In addition, the inhibition in test [1] was 1% (inactive); in test [3] it was -24.9% (inactive); in test [7] it was 11.2% (inactive); in test [8], 40.1% (inactive). Moreover, in test [2], the inhibition of aggregation was 15.5% (inactive). The nuclei count in test [2] was 71.7%; in test [3], 173%. Further, the fluorescence slope in test [4] is -0.153 (inactive); in test [6] it was 0.00481 (inactive). Further, in test [5], the NADPH fluorescence slope was -1.6e-05 (inactive).
`COc1cccc(-c2cc(C(=O)N3CCCc4ccccc43)no2)c1`: in test [1], the cell count turned out to be 406. Also, the inhibition was -23% (inactive) in test [1], -13.2% (inactive) in test [3], 0.639% (inactive) in test [7] and -88.4% (inactive) in test [8]. Moreover, the inhibition of aggregation in test [2] is -4.7% (inactive). Besides, the nuclei count came out at 102% in test [2] and 94.5% in test [3]. Also, the fluorescence slope in test [4] was -0.217 (inactive); in test [6] it was 0.00726 (inactive). The NADPH fluorescence slope in test [5] was -1.8e-05 (inactive).
Consider `CC(C)(C)Nc1nc(OCC(F)(F)F)nc(OCC(F)(F)F)n1`, for which the cell count in test [1] is 448. In addition, the inhibition was 11.9% (inactive) in test [1], -0.8% (inactive) in test [3], 7.39% (inactive) in test [7] and 8.5% (inactive) in test [8]. Besides, in test [2], the inhibition of aggregation is -14.2% (inactive). In addition, the nuclei count was 103% in test [2] and 114% in test [3]. Further, the fluorescence slope in test [4] is -0.424 (inactive); in test [6], 0.00457 (inactive). The NADPH fluorescence slope in test [5] was -0.000395 (inactive).
For the compound `CCCCc1c(O)nc(SCC(=O)c2ccccc2)[nH]c1=O`, in test [1], the cell count came out at 375. The inhibition in test [1] is 1.7% (inactive); in test [3] it was 21.3% (inactive); in test [7], 14.2% (inactive); in test [8], 11.2% (inactive). In addition, in test [2], the inhibition of aggregation was 10.7% (inactive). Further, the results for the nuclei count in test [2] and in test [3] were 90.4% and 95.1%, respectively. The fluorescence slope was -0.561 (inactive) in test [4] and 0.00359 (inactive) in test [6]. Also, in test [5], the NADPH fluorescence slope was -8.5e-05 (inactive).
`CCOC(=O)C1=C(CN2CCOCC2)NC(=O)NC1c1cc(C)ccc1C` (centres undefined): in test [1], the cell count is 492. Moreover, the inhibition was -3% (inactive) in test [1], -30.8% (inactive) in test [3], 15.4% (inactive) in test [7] and 7.78% (inactive) in test [8]. Also, the inhibition of aggregation in test [2] is -1.1% (inactive). For the same compound, the results for the nuclei count in test [2] and in test [3] were 117% and 108%, respectively. For the same compound, the fluorescence slope in test [4] is -0.205 (inactive); in test [6], 0.00619 (inactive). Also, in test [5], the NADPH fluorescence slope is -1.6e-05 (inactive).
For `O=C(CCNC(=O)Cn1ccc2ccccc2c1=O)NCCN1CCN(c2ccccc2F)CC1`, the cell count in test [1] turned out to be 335. Moreover, the inhibition in test [1] is -5.7% (inactive); in test [3] it was 1.6% (inactive); in test [7] it was 12.1% (inactive); in test [8], 14.1% (inactive). Besides, the inhibition of aggregation in test [2] was -19.4% (inactive). In addition, the nuclei count in test [2] and in test [3] was 104% throughout. In addition, the fluorescence slope in test [4] was -0.528 (inactive); in test [6] it was 0.00558 (inactive). For the same compound, the NADPH fluorescence slope in test [5] was 3.6e-05 (inactive).
As for `Cc1nn(-c2ccccc2)c(Cl)c1C1C(C#N)=C(N)OC2=C1C(=O)CC(C)(C)C2` (centres undefined), the cell count in test [1] was 378. Moreover, the inhibition is 5.6% (inactive) in test [1], -110% (inactive) in test [3], 6.31% (inactive) in test [7] and 31.1% (inactive) in test [8]. For the same compound, in test [2], the inhibition of aggregation was -4.8% (inactive). Further, the nuclei count in test [2] is 100%; in test [3], 113%. Moreover, the values for the fluorescence slope in test [4] and in test [6] were -0.577 (inactive) and 0.00783 (inactive), respectively. Moreover, the NADPH fluorescence slope in test [5] was -3.7e-05 (inactive).
`COCn1c(COc2ccccc2)nc2ccccc21`: in test [1], the cell count amounted to 478. Further, the inhibition was 9.6% (inactive) in test [1], 29% (inactive) in test [3], -20.6% (inactive) in test [7] and -112% (inactive) in test [8]. In test [2], the inhibition of aggregation was -10.6% (inactive). Also, the nuclei count stood at 114% in test [2] and 123% in test [3]. The fluorescence slope in test [4] is -0.248 (inactive); in test [6] it was 0.00599 (inactive). In addition, the NADPH fluorescence slope in test [5] was -1.5e-05 (inactive).
Turning to `COc1cc(NS(=O)(=O)c2cccc3nsnc23)c(C(=O)O)cc1OC`, the cell count in test [1] came to 296. The inhibition was -6% (inactive) in test [1], 5.3% (inactive) in test [3], 14.8% (inactive) in test [7] and 17.5% (inactive) in test [8]. Also, the inhibition of aggregation in test [2] is -7.8% (inactive). The nuclei count in test [2] is 95.9%; in test [3], 136%. Also, the fluorescence slope is -0.575 (inactive) in test [4] and 0.00636 (inactive) in test [6]. Besides, the NADPH fluorescence slope in test [5] is -4.3e-05 (inactive).
`CC1CCN(C(=O)CSc2nnc(-c3cccnc3)n2C2CCCCC2)CC1`: the cell count in test [1] is 463. The inhibition is -5.1% (inactive) in test [1], -34.6% (inactive) in test [3], 18.4% (inactive) in test [7] and 16.9% (inactive) in test [8]. Besides, the inhibition of aggregation in test [2] is 6.5% (inactive). Further, the nuclei count in test [2] amounted to 121%; in test [3] it was 134%. The fluorescence slope is -0.471 (inactive) in test [4] and 0.00469 (inactive) in test [6]. Further, the NADPH fluorescence slope in test [5] is -2.5e-05 (inactive).
Consider `COCCNC(=O)c1ccc(Cl)c(Cl)c1`, for which the cell count in test [1] was determined as 283. For the same compound, the inhibition was -9.1% (inactive) in test [1], 4.3% (inactive) in test [3], -9.14% (inactive) in test [7] and -8.45% (inactive) in test [8]. Also, the inhibition of aggregation in test [2] is -23.9% (inactive). In addition, the results for the nuclei count in test [2] and in test [3] were 119% and 116%, respectively. Further, the fluorescence slope is -0.486 (inactive) in test [4] and 0.00569 (inactive) in test [6]. Moreover, in test [5], the NADPH fluorescence slope was -4.2e-05 (inactive).
Regarding `O=C(CSc1nnc2scc(-c3ccccc3)n12)N1CCN(Cc2ccccc2)CC1`, the cell count in test [1] was 703. The inhibition in test [1] was -24.5% (inactive); in test [3], 19.1% (inactive); in test [7], 6.37% (inactive); in test [8], 7.98% (inactive). Further, in test [2], the inhibition of aggregation was 6.5% (inactive). For the same compound, the nuclei count amounted to 110% in test [2] and 91.4% in test [3]. Also, the fluorescence slope in test [4] was -0.5 (inactive); in test [6] it was 0.00675 (inactive). Besides, in test [5], the NADPH fluorescence slope is 2.7e-06 (inactive).
